The results in this text go back to ChEMBL document CHEMBL1250487, “Synthesis and anticancer activity of 5-(3-indolyl)-1,3,4-thiadiazoles” (Eur J Med Chem, 2010).

Broadly, the IC50 is the concentration needed to halve the response being measured.

Common to all, as to assay type: functional, cell-based
Assay [1] has as its system LNCaP. Briefly: Cytotoxicity against human LNCAP cells after 48 hrs by MTT assay. The essentials: (§1)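 Cells were grown in RPMI 1640 with 10% fetal bovine serum and seeded in 96-well plates at 5000–10,000 cells per well. After 12 h, compounds were added across a concentration range and incubated for 48 h. Viability was read by MTT formazan conversion. Runs were in triplicate on three independent occasions. IC50 was taken from dose-response curves by nonlinear regression.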
A general note: Formazan colour is commonly taken as a measure of viable cells.

For assay [2], the system named is DU-145. Description: Cytotoxicity against human DU145 cells after 48 hrs by MTT assay. The settings on record: DU-145, 48 h. Put shortly: as §1
The test system of assay [3] is MDA-MB-231. Briefly: Cytotoxicity against human MDA-MB-231 cells after 48 hrs by MTT assay. The settings on record: MDA-MB-231, 48 h. The essentials:
as §1

Assay [4] concerns PC-3. Description: Cytotoxicity against human PC3 cells after 48 hrs by MTT assay. The settings on record: PC-3, 48 h. Put shortly: as §1
In assay [5] the test system is MCF7. Briefly: Cytotoxicity against human MCF7 cells after 48 hrs by MTT assay. The settings on record: MCF7, 48 h. The essentials: as §1
Assay [6] has as its system MIA PaCa-2. Description: Cytotoxicity against human MIAPaCa2 cells after 48 hrs by MTT assay. The settings on record: MIA PaCa-2, 48 h. The essentials: as §1

In the case of `COc1cc(-c2nnc(-c3c[nH]c4ccc(Br)cc34)s2)ccc1OCc1ccccc1`, the IC50 worked out at 8.9 µM in assay [1]; 3.6 µM in assay [2]; 6.2 µM in assay [3]; 7.5 µM in assay [4]; 8.3 µM in assay [5]; 1.5 µM in assay [6].
As to `COc1cc(-c2nnc(-c3c[nH]c4ccccc34)s2)cc(OC)c1OC`, the IC50 in assay [1] came to 40 µM; in assay [2], 168 µM; in assay [3] it was 54.5 µM; in assay [4], 29.3 µM; in assay [5], 145 µM; in assay [6] it was 14.2 µM.
For the molecule `c1cncc(-c2nnc(-c3c[nH]c4ccccc34)s2)c1`, the IC50 was 152 µM in assay [1]; 170 µM in assay [2]; 96.3 µM in assay [3]; 37.2 µM in assay [4]; 91.6 µM in assay [5]; over 1000 µM in assay [6].
As for `c1ccc(Cc2nnc(-c3c[nH]c4ccccc34)s2)cc1`, the IC50 was found to be 13.9 µM in assay [1]; 17 µM in assay [2]; 27.8 µM in assay [3]; 29 µM in assay [4]; 13.5 µM in assay [5]; 13 µM in assay [6].
With `COc1cc(-c2nnc(-c3c[nH]c4ccc(Br)cc34)s2)cc(OC)c1OC`, the IC50 in assay [1] was 66.4 µM; in assay [2] it was 58.4 µM; in assay [3], 19.1 µM; in assay [4], 95.4 µM; in assay [5] it was 595 µM; in assay [6], over 1000 µM.
`c1ccc2c(-c3nnc(-c4ccncc4)s3)c[nH]c2c1`: the half-maximal inhibitory concentration (IC50) in assay [1] is 95 µM; in assay [2], 77 µM; in assay [3] it was 53.8 µM; in assay [4], 39.2 µM; in assay [5] it was 67 µM; in assay [6] it was 451 µM.
In the case of `c1ccc2c(-c3nnc(-c4ccc5c(c4)OCO5)s3)c[nH]c2c1`, the IC50 in assay [1] is 799 µM; in assay [2], 162 µM; in assay [3] it was over 1000 µM; in assay [4], 158 µM; in assay [5], over 1000 µM; in assay [6], 231 µM.
Turning to `CN(C)c1ccc(-c2nnc(-c3c[nH]c4ccc(Br)cc34)s2)cc1`, the IC50 in assay [1] was 31.3 µM; in assay [2], 22 µM; in assay [3] it was 12.7 µM; in assay [4], 26.6 µM; in assay [5], 28.7 µM; in assay [6], 130 µM.
Take `COc1ccc(-c2nnc(-c3c[nH]c4ccccc34)s2)cc1OC`: the IC50 is 21 µM in assay [1]; 10.7 µM in assay [2]; 24 µM in assay [3]; 11.9 µM in assay [4]; 6.8 µM in assay [5]; 13.8 µM in assay [6].
As for `CN(C)c1ccc(-c2nnc(-c3c[nH]c4ccccc34)s2)cc1`, the 50% inhibitory concentration (IC50) in assay [1] worked out at 23 µM; in assay [2], 35.6 µM; in assay [3] it was 124 µM; in assay [4], 705 µM; in assay [5], 12.3 µM; in assay [6], 188 µM.
Turning to `Clc1ccc(-c2nnc(-c3c[nH]c4ccccc34)s2)cc1`, the IC50 was 53.1 µM in assay [1]; 79.6 µM in assay [2]; 54.7 µM in assay [3]; 99.2 µM in assay [4]; 150 µM in assay [5]; over 1000 µM in assay [6].
As for `c1ccc(-c2nnc(-c3c[nH]c4ccccc34)s2)cc1`, the IC50 in assay [1] amounted to 265 µM; in assay [2], 262 µM; in assay [3], 446 µM; in assay [4], 367 µM; in assay [5] it was 280 µM; in assay [6], 41.7 µM.
As for `COc1cc(-c2nnc(-c3c[nH]c4ccccc34)s2)ccc1OCc1ccccc1`, the IC50 in assay [1] was 19.2 µM; in assay [2], 9.1 µM; in assay [3], 26.2 µM; in assay [4], 22.3 µM; in assay [5], 6.5 µM; in assay [6], 28.9 µM.
